The values that follow come from the RNAGym collection of RNA variant scans (doi:10.1002/anie.201605470).

Sequences and labels used below:
B1: Osa-1-4 twister ribozyme (parent)
chain: CCGCCUAACACUGCCAAUGCCGGUCCCAAGCCCGGAUAAAAGUGGAGGGGGCGG

In the data set the parent is B1. The experiment in a line: self-cleavage, relative activity (ratio to wild type); higher = more cleavage; co-transcriptional. Put shortly:
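The 48 positions downstream of the cleavage site in a 54-nucleotide Oryza sativa twister ribozyme template were synthesised at 97 % wild-type base and 1 % of each other base. The template was transcribed in vitro at 37 °C for 2 h, with self-cleavage allowed during transcription. Reads with or without upstream sequence after deep sequencing marked cleavage status, and relative activity is fraction cleaved normalised to wild type.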
Turning to CCGCCUAACACUGCCAAUGCCGGUCCCAAGCCCGGACAGAAGUGGAGGGGGCGG [A39G U37C], the self-cleavage was 1.
To CCGCCUAACACUGCCAAUGCCGGUCCCAAGCCCGGAGAGAAGUGGAGGGGGCGG [A39G U37G] belongs 1.01.
To CCGCCUAACACUGCCAAUGCCGGUCCCAAGCCCGGAAAGAAGUGGAGGGGGCGG [A39G U37A] belongs 1.01.
Take CCGCCUAACACUGCCAAUGACGGUCCCAAGCCCGGAUAUAAGUGGAGGGGGCGG [A39U C20A]: the self-cleavage was found to be 0.84.
For CCGCCUAACACUGCCAAUGGCGGUCCCAAGCCCGGAUAUAAGUGGAGGGGGCGG [A39U C20G], the self-cleavage is 0.09.
To CCGCCUAACACUGCCAAUGUCGGUCCCAAGCCCGGAUAUAAGUGGAGGGGGCGG [A39U C20U] belongs 0.96.
The figure for CCGCCUAACACUGCCAAUGCCGGUCCCAAGCCCGGAUAGAAGUGGAGGGGGCAG [A39G G53A] is 0.55; for CCGCCUAACACUGCCAAUGCCGGUCCCAAGCCCGGAUAGAAGUGGAGGGGGCCG [A39G G53C] it is 0.08; for CCGCCUAACACUGCCAAUGCCGGUCCCAAGCCCGGAUAGAAGUGGAGGGGGCUG [A39G G53U] it is 0.2.
Consider CCGCCUAACACUGCCAAUGCCGGUCCCAAGACCGGAUAUAAGUGGAGGGGGCGG [A39U C31A], for which the self-cleavage came to 0.03.
As to CCGCCUAACACUGCCAAUGCCGGUCCCAAGUCCGGAUAUAAGUGGAGGGGGCGG [A39U C31U], the self-cleavage stood at 0.67.
The figure for CCGCCUAACACUGCCAAUGCCGGUCCCAAGGCCGGAUAUAAGUGGAGGGGGCGG [A39U C31G] is 0.08; for CCGCCUAACACUGCCAACGCCGGUCCCAAGCCCGGAUAGAAGUGGAGGGGGCGG [A39G U18C] it is 0.96; for CCGCCUAACACUGCCAAAGCCGGUCCCAAGCCCGGAUAGAAGUGGAGGGGGCGG [A39G U18A] it is 1.
Turning to CCGCCUAACACUGCCAAGGCCGGUCCCAAGCCCGGAUAGAAGUGGAGGGGGCGG [A39G U18G], the self-cleavage amounted to 0.87.
The figure for CCGCCUAACACUGCCAAUGCCGGGCCCAAGCCCGGAUAGAAGUGGAGGGGGCGG [A39G U24G] is 0.02.
For CCGCCUAACACUGCCAAUGCCGGCCCCAAGCCCGGAUAGAAGUGGAGGGGGCGG [A39G U24C], the self-cleavage stood at 0.14.
The figure for CCGCCUAACACUGCCAAUGCCGGACCCAAGCCCGGAUAGAAGUGGAGGGGGCGG [A39G U24A] is 0.09; for CCGCCUAACACUGCCAAUGCCGGUCCCAAGCACGGAUAUAAGUGGAGGGGGCGG [A39U C32A] it is 0.08; for CCGCCUAACACUGCCAAUGCCGGUCCGAAGCCCGGAUAUAAGUGGAGGGGGCGG [A39U C27G] it is 0.09.
To CCGCCUAACACUGCCAAUGCCGGUCCUAAGCCCGGAUAUAAGUGGAGGGGGCGG [A39U C27U] belongs 0.12; to CCGCCUAACACUGCCAAUGCCGGUCCAAAGCCCGGAUAUAAGUGGAGGGGGCGG [A39U C27A], 0.12.
Turning to CCGCCUAACACGGCCAAUGCCGGUCCCAAGCCCGGAUAGAAGUGGAGGGGGCGG [A39G U12G], the self-cleavage was 0.28.
The figure for CCGCCUAACACCGCCAAUGCCGGUCCCAAGCCCGGAUAGAAGUGGAGGGGGCGG [A39G U12C] is 0.19; for CCGCCUAACACAGCCAAUGCCGGUCCCAAGCCCGGAUAGAAGUGGAGGGGGCGG [A39G U12A] it is 0.69.
The figure for CCGCCUAACACUGCCAAUGCCGGUCCCAAGCCCGGAUAGAAGUGGAGGGGACGG [A39G G51A] is 0.67; for CCGCCUAACACUGCCAAUGCCGGUCCCAAGCCCGGAUAGAAGUGGAGGGGUCGG [A39G G51U] it is 0.3.
For CCGCCUAACACUGCCAAUGCCGGUCCCAAGCCCGGAUAGAAGUGGAGGGGCCGG [A39G G51C], the self-cleavage was found to be 0.09.
The figure for CCGCCUAACACUGCCAAUGCCGGUCCCAAGCCCGGAUAGAAGUGGAGGGGGCGC [A39G G54C] is 0.76; for CCGCCUAACACUGCCAAUGCCGGUCCCAAGCCCGGAUAGAAGUGGAGGGGGCGU [A39G G54U] it is 0.8.
Take CCGCCUAACACUGCCAAUGCCGGUCCCAAGCCCGGAUAGAAGUGGAGGGGGCGA [A39G G54A]: the self-cleavage was 0.79.
As for CCGCCUAACACUGACAAUGCCGGUCCCAAGCCCGGAUAUAAGUGGAGGGGGCGG [A39U C14A], the self-cleavage came out at 0.09.
Consider CCGCCUAACACUGGCAAUGCCGGUCCCAAGCCCGGAUAUAAGUGGAGGGGGCGG [A39U C14G], for which the self-cleavage was 0.12.
To CCGCCUAACACUGUCAAUGCCGGUCCCAAGCCCGGAUAUAAGUGGAGGGGGCGG [A39U C14U] belongs 0.17.
For CCGCCUAACACUGCCAAUGCCGGUCCCAAGCCCGUAUAGAAGUGGAGGGGGCGG [A39G G35U], the self-cleavage was determined as 0.87.
On to CCGCCUAACACUGCCAAUGCCGGUCCCAAGCCCGAAUAGAAGUGGAGGGGGCGG [A39G G35A], for which the self-cleavage was determined as 0.78.
With CCGCCUAACACUGCCAAUGCCGGUCCCAAGCCCGCAUAGAAGUGGAGGGGGCGG [A39G G35C], the self-cleavage was 0.22.
CCGCCUAAGACUGCCAAUGCCGGUCCCAAGCCCGGAUAUAAGUGGAGGGGGCGG [A39U C9G]: the self-cleavage was 0.42.
To CCGCCUAAAACUGCCAAUGCCGGUCCCAAGCCCGGAUAUAAGUGGAGGGGGCGG [A39U C9A] belongs 0.33; to CCGCCUAAUACUGCCAAUGCCGGUCCCAAGCCCGGAUAUAAGUGGAGGGGGCGG [A39U C9U], 0.74.
For the variant CCGCCUAACACUGCCAAUGCCGGUCCCAAGCCCGGAUAGAACUGGAGGGGGCGG [A39G G42C], the self-cleavage is 0.16.
For the variant CCGCCUAACACUGCCAAUGCCGGUCCCAAGCCCGGAUAGAAAUGGAGGGGGCGG [A39G G42A], the self-cleavage came out at 0.37.
Turning to CCGCCUAACACUGCCAAUGCCGGUCCCAAGCCCGGAUAGAAUUGGAGGGGGCGG [A39G G42U], the self-cleavage was found to be 0.08.
The figure for CCGCCUAACACUGCCAAUGCCGGUCCCAAGCCCGGAUAUAAGUGGGGGGGGCGG [A39U A46G] is 0.04; for CCGCCUAACACUGCCAAUGCCGGUCCCAAGCCCGGAUAUAAGUGGCGGGGGCGG [A39U A46C] it is 0.05.
To CCGCCUAACACUGCCAAUGCCGGUCCCAAGCCCGGAUAUAAGUGGUGGGGGCGG [A39U A46U] belongs 0.07.
The figure for CCGCCUAACACUGCCAAUGCCGGUCCCAAGCCCGGAUAGAAGUGGAGAGGGCGG [A39G G48A] is 0.1; for CCGCCUAACACUGCCAAUGCCGGUCCCAAGCCCGGAUAGAAGUGGAGUGGGCGG [A39G G48U] it is 0.07.
In the case of CCGCCUAACACUGCCAAUGCCGGUCCCAAGCCCGGAUAGAAGUGGAGCGGGCGG [A39G G48C], the self-cleavage was 0.08.
